Source: ChEMBL document CHEMBL2040808, “Design, synthesis, and in vitro activity of novel 2'-O-substituted 15-membered azalides” (J Med Chem, 2012)
Converted amounts (≈) assume the structure as drawn.

How the values were obtained:
[1] = test system: Plasmodium falciparum; assay: Antimalarial activity against chloroquine-sensitive Plasmodium falciparum 3D7A infected in type A rhesus-positive human erythrocytes assessed as [3H]hypoxanthine incorporation after 48 hrs by scintillation counting; type: functional, organism-based
Method in brief: (§1)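 Modified semiautomated microdilution: compounds dissolved in DMSO, diluted in RPMI 1640 with 10% v/v human plasma, serial 1:2 dilutions in triplicate. Infected erythrocytes at 3% hematocrit, 0.25−0.55% parasitemia. [3H]hypoxanthine at 12.5−16 μCi/mL final. Incubated 48 h, 37 °C, in 5% O2/3% CO2/92% N2. Harvested on fiberglass strips, scintillation counted. IC50 by nonlinear regression of concentration−response curves.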

[2] = test system: Plasmodium falciparum; assay: Antimalarial activity against chloroquine-resistant Plasmodium falciparum W2 infected in type A rhesus-positive human erythrocytes assessed as [3H]hypoxanthine incorporation after 48 hrs by scintillation counting; type: functional, organism-based; method in brief: as §1
[3] = test system: Plasmodium falciparum; assay: Ratio of IC50 for azithromycin to compound IC50 for chloroquine-sensitive Plasmodium falciparum 3D7A infected in type A rhesus-positive human erythrocytes assessed as [3H]hypoxanthine incorporation after 48 hrs by scintillation counting; type: functional
[4] = test system: Plasmodium falciparum; assay: Ratio of IC50 for azithromycin to compound IC50 for chloroquine-resistant Plasmodium falciparum W2 infected in type A rhesus-positive human erythrocytes assessed as [3H]hypoxanthine incorporation after 48 hrs by scintillation counting; type: functional
[5] = test system: HepG2; assay: Cytotoxicity against human HepG2 cells after 24 hrs by MTS assay; type: cell-based; conditions: HepG2, 24 h
Method in brief: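 Hep G2 cells were kept in RPMI 1640 with 10% FBS at 37 °C and 5% CO2. Wells held 50000 cells and received 1:2 serial dilutions of compound (DMSO stock diluted in medium) for 24 h. MTS reagent was then added for 2 h, absorbance was read at 490 nm, and IC50 was taken from response curves.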

[6] = Selectivity ratio of IC50 for human HepG2 cells to IC50 for chloroquine-sensitive Plasmodium falciparum 3D7A; type: ADME, cell-based; conditions: HepG2 cells versus Plasmodium falciparum 3D7A, read-out: Ratio IC50
Method in brief: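 Selectivity is the HepG2 IC50 divided by the P. falciparum IC50. For HepG2, 50000 cells per well in RPMI 1640 with 10% FBS were exposed to 1:2 serial dilutions for 24 h at 37 °C, 5% CO2. MTS was added for 2 h and absorbance read at 490 nm. Parasite IC50 came from the 48 h [3H]hypoxanthine assay.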

[7] = test system: Streptococcus pneumoniae; assay: Antibacterial activity against Streptococcus pneumoniae isolate SP030 by broth microdilution method; type: functional
Method in brief: (§2)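 Standard broth microdilution MIC against macrolide-sensitive strains. For streptococci, 5% horse serum replaced lysed horse blood in the broth, and inocula were grown on Columbia agar with 5% sheep blood. S. aureus was grown on Mueller–Hinton agar.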

[8] = test system: Streptococcus pyogenes; assay: Antibacterial activity against Streptococcus pyogenes isolate 3565 by broth microdilution method; type: functional; method in brief: as §2
[9] = test system: Staphylococcus aureus; assay: Antibacterial activity against Staphylococcus aureus ATCC 13709 by broth microdilution method; type: functional; method in brief: as §2
[10] = Aqueous solubility of the compound at pH 4; type: physicochemical
[11] = Selectivity ratio of IC50 for human HepG2 cells to IC50 for chloroquine-sensitive Plasmodium falciparum 3D7A; conditions: HepG2 cells versus Plasmodium falciparum 3D7A

| Structure (SMILES) | IC50 [1] [nM] | IC50 [2] [nM] | Ratio IC50 [3] | Ratio IC50 [4] | IC50 [5] [nM] | selectivity ratio [6] | MIC [7] [µg/mL] | MIC [8] [µg/mL] | MIC [9] [µg/mL] | solubility [10] [µg/mL] | selectivity ratio [11] |
| --- | --- | --- | --- | --- | --- | --- | --- | --- | --- | --- | --- |
| CC[C@H]1OC(=O)[C@H](C)[C@@H](O)[C@H](C)[C@@H](O[C@@H]2O[C@H](C)C[C@H](N(C)C)[C@H]2OCCCNCc2ccnc3ccccc23)[C@](C)(O)C[C@@H](C)CN(C)[C@H](C)[C@@H](O)[C@]1(C)O | 540 | 432 | 3 | 3 | > 100000 | 132 | > 64 | > 64 | > 64 | > 10000 | 132 |
| CC[C@H]1OC(=O)[C@H](C)[C@@H](O[C@H]2C[C@@](C)(OC)[C@@H](O)[C@H](C)O2)[C@H](C)[C@@H](O[C@@H]2O[C@H](C)C[C@H](N(C)C)[C@H]2OCCCNC(=O)CCCNc2ccnc3ccccc23)[C@](C)(O)C[C@@H](C)CN(C)[C@H](C)[C@@H](O)[C@]1(C)O | 220 | 135 | 3 | 3 | > 100000 | 132 | > 64 | > 64 | > 64 | > 10000 | 132 |
| CC[C@H]1OC(=O)[C@H](C)[C@@H](O[C@H]2C[C@@](C)(OC)[C@@H](O)[C@H](C)O2)[C@H](C)[C@@H](O[C@@H]2O[C@H](C)C[C@H](N(C)C)[C@H]2OCCCNC(=O)CCCNc2ccnc3cc(Cl)ccc23)[C@](C)(O)C[C@@H](C)CN(C)[C@H](C)[C@@H](O)[C@]1(C)O | 29 | 19 | 3 | 3 | 50000 | 132 | > 64 | > 64 | > 64 | > 10000 | 132 |
| CC[C@H]1OC(=O)[C@H](C)[C@@H](O[C@H]2C[C@@](C)(OC)[C@@H](O)[C@H](C)O2)[C@H](C)[C@@H](O[C@@H]2O[C@H](C)C[C@H](N(C)C)[C@H]2OCCC(=O)NCCNc2ccnc3cc(Cl)ccc23)[C@](C)(O)C[C@@H](C)CN(C)[C@H](C)[C@@H](O)[C@]1(C)O | 18 | 13 | 3 | 3 | 18000 | 132 | 64 (≈ 62.5 µM) | 64 (≈ 62.5 µM) | 64 (≈ 62.5 µM) | > 10000 | 132 |
| CC[C@H]1OC(=O)[C@H](C)[C@@H](O[C@H]2C[C@@](C)(OC)[C@@H](O)[C@H](C)O2)[C@H](C)[C@@H](O[C@@H]2O[C@H](C)C[C@H](N(C)C)[C@H]2OCCCNC(=O)CNc2ccnc3ccccc23)[C@](C)(O)C[C@@H](C)CN(C)[C@H](C)[C@@H](O)[C@]1(C)O | 119 | 68 | 3 | 3 | > 100000 | 132 | > 64 | > 64 | > 64 | > 10000 | 132 |
| CC[C@H]1OC(=O)[C@H](C)[C@@H](O)[C@H](C)[C@@H](O[C@@H]2O[C@H](C)C[C@H](N(C)C)[C@H]2OCCCNC(=O)CNc2ccnc3ccccc23)[C@](C)(O)C[C@@H](C)CN(C)[C@H](C)[C@@H](O)[C@]1(C)O | 1660 | 815 | 3 | 3 |  | 132 |  |  |  | > 10000 | 132 |
| CC[C@H]1OC(=O)[C@H](C)[C@@H](O[C@H]2C[C@@](C)(OC)[C@@H](O)[C@H](C)O2)[C@H](C)[C@@H](O[C@@H]2O[C@H](C)C[C@H](N(C)C)[C@H]2O)[C@](C)(O)C[C@@H](C)CN(C)[C@H](C)[C@@H](O)[C@]1(C)O [AZITHROMYCIN] |  |  |  |  |  | 132 | ≤ 0.125 | ≤ 0.125 | 0.5 (≈ 0.668 µM) |  | 132 |
| CC[C@H]1OC(=O)[C@H](C)[C@@H](O)[C@H](C)[C@@H](O[C@@H]2O[C@H](C)C[C@H](N(C)C)[C@H]2OCCCNCc2cnc3ccccc3c2)[C@](C)(O)C[C@@H](C)CN(C)[C@H](C)[C@@H](O)[C@]1(C)O | 1370 | 286 | 3 | 3 | > 100000 |  | > 64 | > 64 | > 64 | > 10000 |  |
